pIC50: −log10 of the molar value.
Experiments:
WspR = WspR (Pseudomonas aeruginosa, UniProt Q9HXT9); test: EnzChek pyrophosphate assay; format: biochemical
Procedure, shortened: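 C-terminally 6×His-tagged WspR is expressed in E. coli BL21(DE3) in LB with 100 μg ml−1 ampicillin at 37 °C, then induced at A600 1.0 with 1 mM IPTG at 18 °C for 12–16 h. Cells are sonicated and the protein is purified by IMAC (500 mM imidazole elution), then Superdex 200 SEC in 25 mM Tris-HCl pH 7.4, 100 mM NaCl, 1 mM DTT. Pyrophosphate released from GTP-to-c-di-GMP conversion is read by EnzChek.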

tDGC-R158A = tDGC-R158A (Thermotoga maritima, UniProt Q9X2A8, R158A); test: EnzChek pyrophosphate assay; format: biochemical; conditions: substrate GTP
Procedure, shortened: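 C-terminally 6×His-tagged T. maritima tDGC-R158A is expressed in E. coli BL21(DE3) with kanamycin at 37 °C and induced at OD600 0.8 with 0.8 mM IPTG at 25 °C for 4 h. It is French-press lysed and purified on Ni-NTA with a 20–500 mM imidazole gradient in Tris-HCl pH 8.0. Pyrophosphate from GTP conversion is read by a high-throughput-adapted EnzChek assay, giving % inhibition versus untreated enzyme.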

SMILES | pIC50 (WspR) | % Inhibition of tDGC-R158A (tDGC-R158A; 100 µM) [%] | % Inhibition of tDGC-R158A (tDGC-R158A; 200 µM) [%]
CC(=O)c1c(O)c(C)c(O)c(Cc2c(O)c3c(c(C(=O)/C=C/c4ccccc4)c2O)OC(C)(C)C=C3)c1O [LP 1062, (E)-1-[6-[(3-acetyl-2,4,6-trihydroxy-5-methylphenyl)methyl]-5,7-dihydroxy-2,2-dimethyl-2H-1-benzopyran-8-yl]-3-phenyl-2-propen-1-one] | 4.14 |  | 
CCOc1ccc(/C=N/NC(=O)c2cc(O)c(O)c(O)c2)cc1CN1CC2CC(C1)c1cccc(=O)n1C2 (stereo not drawn) [LP 3134, N′-((1E)-{4-ethoxy-3-[(8-oxo-1,5,6,8-tetrahydro-2H-1,5-methanopyrido[1,2-a][1,5]diazocin-3(4H)-yl)methyl]phenyl}methylene)-3,4,5-trihydroxybenzohydrazide] | 4.35 | 72.1 | 
Cc1cc2c(C(C)C)c(O)c(O)c(C=O)c2c(O)c1-c1c(C)cc2c(C(C)C)c(O)c(O)c(C=O)c2c1O [LP 3145, 1,1′,6,6′,7,7′-hexahydroxy-5,5′-diisopropyl-3,3′-dimethyl-2,2′-binaphthalene-8,8′-dicarbaldehyde] | 4.15 |  | 
CN(CCCn1c2c(c(=O)[nH]c1=O)CSCC2)S(=O)(=O)c1ccc(N)cc1 [LP 4010] | 3.99 |  | 20.5

From article PMC4120261 (Biofouling, 2013)
